Compound activity from PubChem.
Most compounds without a hit are left out; they make up all but 3.7% or so of the library.
KCNK9 block – inhibitors of human KCNK9 two-pore domain potassium channel. HEK293 KCNK9, FluxOR thallium flux fluorescence; stronger effect = lower value. B-score at 10 µM. 1.2% of 310,000 active. AID 488922;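 active = ratio B-score over 3 SD below the library mean, with starting fluorescence within 5 SD of its mean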;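 also: negative B-score means less thallium flux so channel inhibition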
KCNQ1 act – potentiators or activators of human KCNQ1 potassium channel; P51787; CHO-K1 KCNQ1, thallium flux FluxOR fluorescence; stronger effect = higher value; B-score at 10 µM; 0.35% of 310,000 active; AID 2648;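 active = fluorescence ratio B-score, a plate-corrected score, at least three library SD, with initial intensity B-score within 5 SD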
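Schedule – 37 °C overnight plating, 90-min dark dye load, 20-min compound pretreatment · System – stable KCNQ1 CHO-K1 line · Probe or stimulus – thallium- and potassium-containing depolarizing buffer · Measured by – kinetic FluxOR fluorescence, 10 s baseline plus 110 s post-stimulus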
Kir21 block – Kir2.1 (mouse) channel inhibition. P35561. HEK293-Kir2.1, FluxOR thallium flux fluorescence; stronger effect = lower value. B-score at 10 µM. 0.85% of 310,000 active;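 active = fluorescence ratio B-score at or below minus 3 SD of library scores, with starting-brightness B-score within 2 SD, cut at about -4.2 in these data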;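 also: channel flux triggered by added potassium and thallium sulfate stimulus; B-score of peak minus minimum fluorescence over baseline after thallium stimulus; more negative B-score means stronger Kir2.1 block with less thallium influx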
Target sequence (P35561 whole entry, looked up): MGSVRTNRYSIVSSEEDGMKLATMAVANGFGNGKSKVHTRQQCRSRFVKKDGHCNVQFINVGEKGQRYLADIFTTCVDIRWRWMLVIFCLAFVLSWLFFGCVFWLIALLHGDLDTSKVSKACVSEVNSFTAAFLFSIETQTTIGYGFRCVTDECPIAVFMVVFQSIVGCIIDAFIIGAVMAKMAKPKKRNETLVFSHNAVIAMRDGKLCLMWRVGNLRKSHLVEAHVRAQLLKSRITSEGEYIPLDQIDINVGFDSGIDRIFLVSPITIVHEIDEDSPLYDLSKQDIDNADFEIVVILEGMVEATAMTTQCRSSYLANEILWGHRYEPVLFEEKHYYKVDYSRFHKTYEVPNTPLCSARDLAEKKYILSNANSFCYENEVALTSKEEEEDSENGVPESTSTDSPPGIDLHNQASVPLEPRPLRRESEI
KCNK3 block – human KCNK3 channel inhibition, primary screen. AID 602410. CHO-KCNK3 thallium flux, FluxOR fluorescence; stronger effect = lower value. 0.84% of 340,000 active. B-score at 10 µM. O14649;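 active = B-score under library mean minus 4 SD, starting fluorescence ratio at most library mean plus 5 SD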;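 also: more negative B-score means stronger inhibition of thallium flux through KCNK3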
hERG rescue – compounds protecting human hERG from proarrhythmic drug block; CHO-hERG, FluxOR thallium flux, dofetilide IC70 present; activation (rescue from dofetilide block), less the hit threshold, % at 10 µM; 0.51% of 310,000 active;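 active = activation above the mean of controls blocked by dofetilide plus 5 SD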;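 also: thallium influx through hERG after potassium depolarization seen as dye fluorescence rise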
KCNQ1 inh – inhibitors of human KCNQ1 potassium channel; P51787; 1.3% of 310,000 active; B-score at 10 µM; AID 2642; CHO-K1 KCNQ1, FluxOR thallium flux fluorescence; stronger effect = higher value;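 active = compounds whose thallium flux B-score, printed positive for inhibition, exceeds three library SD while starting fluorescence stays within three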;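 also: channel opened by potassium depolarization with thallium stimulus after 20 min compound exposure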
KCNK3 confirm – confirmation of human KCNK3 two-pore domain potassium channel inhibitors; shares compounds with KCNK3 block; AID 651638; ratio percent of control, % at 10 µM; CHO-KCNK3 thallium flux, FluxOR fluorescence; 0% buffer, 100% carvedilol maximal block; 99% of 2,400 active;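 active = ratio percent of control, averaged over triplicates, above buffer control mean plus 5 SD, cut at about 64% in these data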;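 also: ratio is the fluorescence rise from min to max over baseline after thallium stimulus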
KCNK3 uninduced – KCNK3 inhibitor counter-screen hit in non-induced cells; shares compounds with KCNK3 block; non-induced KCNK3 parental cells, FluxOR thallium flux; stronger effect = lower value; thallium flux ratio (lower = more inhibition) at 10 µM; 40% of 2,400 active;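 active = thallium flux ratio, averaged over three wells, more than 5 SD below the buffer control mean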;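 also: host cells are CHO cells without KCNK3 induction; ratio is peak minus trough fluorescence over baseline then normalized to buffer controls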
* = called active by the depositor; i = inactive; / = no result given.

SMILES	KCNK9 block	KCNQ1 act	Kir21 block	KCNK3 block	hERG rescue	KCNQ1 inh	KCNK3 confirm	KCNK3 uninduced
O=[N+]([O-])c1ccc(S(=O)(=O)Nc2nc3ccccc3nc2Nc2ccccc2)cc1	i	i	1.39	-11.3*	-8.8	i	106.7*	i
COc1cc(C(=O)Nc2cccc(-c3nnc(-c4ccco4)o3)c2)ccc1OC(C)=O	i	i	0.94	-9.52*	-13.7	i	113.3*	i
CCN1CCCC1CNC(=O)C(=O)NC(C)c1ccccc1 (stereo not given)	i	i	-2.15	i	-3.1	i	/	/
Cn1c(=O)c2c(SCC(=O)NC3CCCC3)nc(CC(C)(C)C)nc2n(C)c1=O	i	i	0.18	i	-6.2	i	/	/
O=C(/C=C1\NC2(CCCC2)Cc2ccccc21)C(=O)N/N=C/c1ccccc1O	i	i	-1.18	i	-12.0	i	/	/
Cc1ccccc1-n1nnnc1SCc1csc(-c2ccccc2)n1	i	i	-0.87	-10.9*	-13.3	i	105.3*	i
CCOC(=O)c1c(O)c2cccc3c2n(c1=O)CC3	i	i	-0.22	-9.12*	2.0	i	100.3*	i
COc1cc(NC(=O)CSCC(=O)Nc2cccc(C(F)(F)F)c2)c(Cl)cc1Cl	i	i	-1.65	-11*	-12.0	7*	114.7*	i
Cc1cccc(/C=C/c2nc3ccccc3c(=O)[nH]2)c1	i	i	-0.38	-9.42*	-8.4	i	87.3*	i
Fc1ccccc1-c1nc(-c2ccc(Cl)cc2)no1	i	i	-1.6	i	-10.2	i	/	/
O=C(CCCCCNC(=O)N1CCn2c1nc1ccccc12)N[C@@H](Cc1ccccc1)C(=O)O	i	i	-0.42	i	-5.0	i	/	/
C/C(=N\Nc1nc(N2CCCCC2)nc(N2CCOCC2)n1)c1ccccc1O	i	i	0	-9.06*	-9.2	i	103.7*	i
Cc1cc(/C=N/NC(=O)c2cc3ccccc3o2)c(C)n1C	i	i	-0.14	i	-11.9	i	/	/
CC(=O)N(C)N1c2ccccc2CCc2ccccc21	i	i	-4.17	-8.79*	-12.5	i	108.7*	i
Cc1nc(N2CCCCC2)c2c(C)c(C(=O)Nc3ccccc3C(F)(F)F)sc2n1	i	i	1.29	i	-2.5	i	/	/
COc1ccc(-c2cc(OC)c3c(C)oc(C)c3c(=O)c2)cc1OC	i	i	0	-9.03*	-3.7	i	112.7*	0.145*
CCOC(=O)c1nc(NCc2ccccc2)c2ccccc2n1	i	i	-0.7	i	-1.6	i	/	/
O=[N+]([O-])c1cccc(CSc2ncnc3ccccc23)c1	i	i	0.54	-9.56*	-13.6	i	84.0*	i
CC(C)CNC(=O)c1cc2nc3c(c(C(F)(F)F)n2n1)CCc1ccccc1-3	i	i	1.12	-16.8*	1.2	i	56.3*	i
Cc1ccc(NC(=O)NNC(=O)c2cc3ccccc3cc2O)c(C)c1	i	i	-2.25	i	-0.1	i	/	/
CN1CCN(C2Cc3cc(Cl)ccc3Sc3cc(F)ccc32)CC1 (stereo not given)	i	i	-3.2	-10.3*	-12.9	i	144.0*	i
O=C(c1ccc2c(c1)OCO2)C1CCCN(C(=O)NCc2ccccc2)C1 (stereo not given)	i	i	0	i	-3.9	i	/	/
Cc1ccc(SCC(=O)OCC(=O)N(C)C2CCS(=O)(=O)C2)cc1C (stereo not given)	/	/	/	i	/	/	/	/
CCN(c1cccc(C)c1)S(=O)(=O)c1ccc(-c2cc(C)no2)s1	i	i	1.55	-8.79*	-8.8	i	102.7*	i
Cc1cc(N/N=C/c2ccc3c(c2)OCO3)nc2ccccc12	i	i	-0.65	-10.7*	-8.9	i	113.0*	i
SMILES	KCNK9 block	KCNQ1 act	Kir21 block	KCNK3 block	hERG rescue	KCNQ1 inh	KCNK3 confirm	KCNK3 uninduced
CCSc1cnn(-c2ccccc2)c(=O)c1SCC	i	i	-0.61	i	-7.8	i	/	/
CC(=O)N1CC(C)Oc2ccc(S(=O)(=O)NC(CC(=O)O)c3ccc(C)cc3C)cc21 (stereo not given)	i	i	-0.25	i	-6.5	i	/	/
Cc1ccc(NC(=O)CSCc2ccc(F)cc2)cc1	i	i	-0.55	i	-8.5	i	/	/
CC1=NOC(=O)/C1=C\c1ccc2c(c1)OCO2	i	i	0.65	i	-6.2	i	/	/
Oc1ccccc1/C=N/c1c(-c2ccco2)nc2ccccn12	i	i	0.33	-9.74*	-17.1	i	94.7*	i
Cc1cc(C)c(CN2CCCC(CNC(=O)c3ccc(F)cc3)C2)c(-n2cccn2)c1 (stereo not given)	i	i	-2.02	i	-24.8	i	/	/
O=C(O)c1ccc(S(=O)(=O)N2CCCc3ccccc32)cc1	i	i	0.05	i	-2.6	i	/	/
S=C1NCCc2ccc(Cl)cc2C1c1ccccc1Cl (stereo not given)	-6.73*	i	-0.84	-11.1*	-5.7	i	123.0*	i
COc1ccc(N=c2cc(-c3ccc(O)cc3)oc3ccccc23)cc1	i	i	1.11	i	-20.6	i	/	/
CCCCN(C(=O)C1=CC=CN2CCS(=O)(=O)N=C12)c1ccccc1	/	/	/	i	/	/	/	/
COCCC(=O)N1CCCC(C(=O)c2ccc3c4c(cccc24)CC3)C1 (stereo not given)	i	i	0.57	-11.1*	-7.7	i	85.7*	0.152*
CCOc1ccc(NC(=O)C(Cc2ccccc2)N2C(=O)c3cccc4cccc(c34)C2=O)cc1 (stereo not given)	i	i	0.03	i	-10.6	i	/	/
O=C(NC(Cc1ccccc1)c1ccc2c(c1)OCCCO2)c1ccccc1F (stereo not given)	i	i	0.58	i	-8.8	i	/	/
CCC(=O)Nc1ccccc1C(=O)OCc1ccc(C(=O)c2ccccc2)cc1	i	i	1.53	-9.26*	-13.9	i	98.3*	i
Oc1ccc(CN2CCN(Cc3ccccc3)CC2)c2cccnc12	i	i	-3.81	i	-10.3	i	/	/
CCN(C(=O)C1CCCN(c2ncnc3c2nc2n3CCCCC2)C1)c1cccc(Cl)c1 (stereo not given)	i	i	-0.89	-12.1*	-17.3	i	89.0*	i
CCCCn1c(N)c(N(CC)C(=O)CSCC(=O)Nc2ccc(OC)cc2)c(=O)[nH]c1=O	i	i	-0.82	i	-14.6	i	/	/
CC1CCc2c(sc(NC(=O)CN3CCN(C(=O)c4ccco4)CC3)c2C#N)C1 (stereo not given)	i	i	0.38	i	-6.9	i	/	/
